# Results: ChEMBL document CHEMBL3593156, “Bioactive Sesquiterpenes and Lignans from the Fruits of Xanthium sibiricum” (J Nat Prod, 2015)
# What was measured:
# [1] = Antiinflammatory activity in C57BL6/J mouse BV2 cells assessed as inhibition of LPS-induced nitric oxide production after 24 hrs by Griess assay; type: functional, cell-based; settings: BV-2, 24 h
# Procedure, shortened: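 Mouse (C57BL6/J) macrophages grown 24 h at 37 °C in RPMI1640, then given 1 μg/mL LPS plus test compounds for a further 24 h at 37 °C. Blank, LPS-only and dexamethasone (10−6 M) wells served as controls. Nitrite in supernatant was read with Griess reagent at 570 nm against a sodium nitrite standard.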
# Coxsackievirus B3 = assay: Antiviral activity against Coxsackievirus B3 infected in African green monkey Vero cells assessed as inhibition of virus-induced cytopathic effect; type: functional, organism-based; settings: Enterovirus B
# Procedure, shortened: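 Vero cells (2.5 × 10^4/well) were plated for 24 h, infected 2 h with 100 TCID50 Coxsackievirus B3 (Nancy), then given compounds at various concentrations until control CPE reached 4+. Run in triplicate, at least three times. IC50 is the concentration inhibiting 50% of CPE (Reed and Muench). SI = TC50/IC50.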
# [2] = Antiviral activity against Influenza A virus (A/FM/1/47(H1N1)) infected in MDCK cells assessed as inhibition of virus-induced cytopathic effect; type: functional, cell-based, Influenza A virus (A/Fort Monmouth/1/1947(H1N1))
# Procedure, shortened: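 MDCK cells (2.5 × 10^4 cells/well) plated 24 h, PBS-washed, infected 2 h with 100 TCID50 influenza A/FM/1/47 (H1N1); compounds at various concentrations added, incubation until control CPE reached 4+. Triplicate, at least three separate runs; IC50 = minimal concentration inhibiting 50% CPE, Reed and Muench method.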
# [3] = Selectivity index, ratio of TC50 for MDCK cells to IC50 for Influenza A virus (A/FM/1/47(H1N1))-induced cytopathic effect in MDCK cells; type: toxicity, cell-based; settings: dog, read-out: Selectivity Index
# Procedure, shortened: (§1)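 MDCK cells (2.5 × 10^4 cells/well). TC50: cells incubated overnight, compounds applied in triplicate for 2 days, CPE read, 50% growth inhibition versus controls by Reed and Muench. IC50: PBS-washed cells infected 2 h with 100 TCID50 influenza A/FM/1/47 (H1N1), compounds added until control CPE 4+, 50% CPE inhibition by Reed and Muench. SI = TC50/IC50.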
# [4] = Selectivity index, ratio of TC50 for African green monkey Vero cells to IC50 for Coxsackievirus B3-induced cytopathic effect in African green monkey Vero cells; type: toxicity, cell-based; settings: read-out: Selectivity Index
# Procedure, shortened: as §1, with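 “Vero” for “MDCK”, “IC50:” for “IC50: PBS-washed”, “CVB3 (Nancy),” for “influenza A/FM/1/47 (H1N1),”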
# Mus musculus [5] = assay: Antiinflammatory activity in ICR mouse assessed as inhibition of croton oil-induced ear edema at 50 mg/ml administered 1 hr prior to croton oil challenge measured after 4 hrs relative to control; type: functional
# Procedure, shortened: (§2)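 Male ICR mice (18−20 g, n = 10 per group) received 0.4 mg croton oil in […] acetone on the left ear. Treatment was applied 1 h before the croton oil, and the animals were killed 4 h after it. Edema was taken as the weight difference between 8 mm punches of the treated and untreated ears, expressed as % reduction versus control mice.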
# [6] = Cytotoxicity against MDCK cells assessed as growth inhibition by CPE assay; type: cell-based, Canis lupus familiaris; settings: dog, read-out: TC50 (the source's name)
# Procedure, shortened: (§3)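 Vero or MDCK cells (2.5 × 10^4/well) were seeded and incubated overnight. Medium was then replaced with compounds at various concentrations in triplicate. After a 2-day incubation, cytotoxicity was scored by CPE. TC50 is the concentration inhibiting 50% of cell growth versus controls (Reed and Muench). Values are means of three independent determinations.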
# [7] = Cytotoxicity against African green monkey Vero cells assessed as growth inhibition by CPE assay; type: cell-based; settings: chlorocebus sabaeus, read-out: TC50 (the source's name); procedure, shortened: as §3
# Mus musculus [8] = assay: Antiinflammatory activity in ICR mouse assessed as inhibition of croton oil-induced ear edema at 1 mg/ml administered 1 hr prior to croton oil challenge measured after 4 hrs relative to control; type: functional; procedure, shortened: as §2
Compound,IC50 [1] [µM],IC50 (Coxsackievirus B3) [µM],IC50 [2] [µM],selectivity ratio [3],selectivity ratio [4],inhibition (INH) (Mus musculus [5]) [%],CC50 [6] [µM],CC50 [7] [µM],inhibition (INH) (Mus musculus [8]) [%]
COc1cc([C@@H]2Oc3c(OC)cc(C(=O)[C@H](O)CO)cc3[C@H]2CO)ccc1O,> 10,> 35,> 35,–,–,–,–,–,–
C=C1C(=O)O[C@@H]2C=C(CCC(C)=O)[C@@H](C)CC[C@@H]12,8.5,6.4,8.6,2.2,3,<20,19.3,19.2,–
C=C1[C@@H]2C[C@@H]2[C@@]2(C)C=C3OC(=O)C(C)=C3[C@@H](O)[C@H]12,> 10,> 35,> 35,–,–,–,–,–,–
C[C@@H]1C[C@H]2[C@@H]3CCC4=CC(=O)C=C[C@]4(C)[C@@]3(F)[C@@H](O)C[C@]2(C)[C@@]1(O)C(=O)CO [DEXAMETHASONE],0.025,–,–,–,–,–,–,–,70.5
CCOC(=O)/C=C/c1ccc(O)c(O)c1 [ETHYL CAFFEATE],2.5,> 35,3.7,5.2,–,–,19.3,–,–
CC(=O)CCC1=CC[C@H]2[C@H](C[C@@H]1C)OC(=O)[C@@H]2C,> 10,6.4,> 35,–,12.1,<20,–,77.6,–
C[C@H]1C[C@@H]2OC(=O)[C@H](C)[C@H]2C=CC1=O,> 10,> 35,> 35,–,–,–,–,–,–
CCOC(=O)c1ccc(O)c(O)c1,> 10,11.3,> 35,–,2.1,–,–,23.1,–
CC(=C/C(=O)O)/C=C/[C@]1(O)[C@@]2(C)CO[C@]1(C)CC(=O)C2,> 10,> 35,> 35,–,–,–,–,–,–
COc1cc([C@H]2Oc3c(OC)cc(C(=O)[C@@H](O)CO)cc3[C@@H]2CO)ccc1O,> 10,> 35,> 35,–,–,–,–,–,–
C[C@H]1C[C@@H]2OC(=O)[C@H](C)[C@H]2CC=C1C(=O)O,> 10,> 35,> 35,–,–,–,–,–,–
CC(O)CCC1=CC[C@H]2[C@@H](C[C@@H]1C)OC(=O)[C@@H]2C (stereo not given in full),5.7,> 35,> 35,–,–,–,–,–,–
CC(=C/C(=O)O)/C=C/[C@]1(O)[C@@]2(C)CO[C@]1(C)C[C@@H](O)C2,> 10,> 35,> 35,–,–,–,–,–,–
COC(=O)CC1=CC[C@H]2[C@H](C[C@@H]1C)OC(=O)[C@H]2C,> 10,> 35,> 35,–,–,–,–,–,–
CC(=O)/C=C/C1=CC[C@H]2[C@H](C[C@@H]1C)OC(=O)[C@@H]2C,3.7,> 35,> 35,–,–,<20,–,–,–
COc1cc(C(O)C(CO)Oc2ccc(C(=O)O)cc2OC)ccc1O (stereo not given),> 10,> 35,8.4,11.9,–,–,100,–,–
CCOC(=O)C1=C[C@@H](OC(CC)CC)[C@H](NC(C)=O)[C@@H](N)C1 [OSELTAMIVIR],–,–,2.7,1140,–,–,3120,–,–
C[C@@H]1C(=O)O[C@H]2C[C@H](C)C(C(=O)O)=CC[C@@H]21,> 10,> 35,> 35,–,–,–,–,–,–
C[C@H]1C[C@@H]2OC(=O)[C@H](C)[C@H]2CC=C1C=O,> 10,> 35,> 35,–,–,–,–,–,–
C=C1C(=O)O[C@H]2C[C@H](C)C(C=O)=CC[C@H]12,3,19.2,6.4,7.5,3.6,<20,48.1,69.3,–
Cc1cc(CCCOc2c(C)cc(-c3noc(C(F)(F)F)n3)cc2C)on1 [PLECONARIL],–,0.0025,–,–,16200,–,–,40.5,–
NC(=O)c1ncn([C@@H]2O[C@H](CO)[C@@H](O)[C@H]2O)n1 [RIBAVIRIN],–,1200,–,–,6.8,–,–,–,–
C=C1CC=C[C@]2(C)C[C@]3(O)OC(=O)C(C)C3=C[C@@H]12 (stereo not given in full) [HYDROXYLINDESTENOLIDE],3.9,> 35,> 35,–,–,37.7,–,–,–
C=C1[C@H]2C[C@H]2[C@]2(C)CC(=O)C3=C(C)C(=O)O[C@@H]3[C@@H]12,> 10,> 35,> 35,–,–,–,–,–,–
C=C1C(=O)O[C@H]2C[C@H](C)C(CCC(C)=O)=CC[C@H]12,5.6,> 35,> 35,–,–,46.9,–,–,–
CC(=O)/C=C/C1=CC[C@H]2[C@H](C[C@@H]1C)OC(=O)[C@H]2C,> 10,> 35,> 35,–,–,–,–,–,–
CC1=C2C[C@H]3[C@@]4(CO4)[C@H](O)C=C[C@]3(C)C[C@@H]2OC1=O,> 10,19.2,33.3,3,3.6,–,100,69.3,–
